Results gathered from unrelated publications.
Lines come from different studies, so protocols differ.
gag-pol reverse transcriptase: Gag-Pol polyprotein, reverse transcriptase (gag-pol, Human immunodeficiency virus 1, UniProt P03366)
gyrA: DNA gyrase subunit A (gyrA, Escherichia coli K-12, UniProt P0AES4)

| SMILES | target | observed | mode | technique | IC50 [nM] |
| --- | --- | --- | --- | --- | --- |
| CC/C(=N\NC(=O)C(C)Nc1ccccc1)c1ccc(O)c(C)c1O (centres unmarked) | cAMP-dependent protein kinase catalytic subunit alpha (PRKACA, Homo sapiens, UniProt P17612) | enzyme activity | inhibitor |  | 22.5 |
| Cc1cc(C)cc(S(=O)(=O)c2c(C(=O)NCCNS(=O)(=O)c3cccc(F)c3)[nH]c3ccc(Cl)cc23)c1 | gag-pol reverse transcriptase | enzyme activity | inhibitor | ELISA | 83 |
| CCn1ncc2c1-c1cnc(N)c(c1)O[C@H](C)c1cc(F)ccc1-c1nn(C)nc1C2 | Protein-tyrosine kinase 2-beta (PTK2B, Homo sapiens, UniProt Q14289) | enzyme activity | inhibitor | radiometric | 14 |
| CC(C)Oc1c(NC(=O)c2ccc(NC(=O)[C@H](CC(N)=O)NC(=O)c3ccc(NC(=O)c4ccc(C#N)cn4)cc3)cc2)ccc(C(=O)Nc2ccc(C(=O)O)cc2)c1O | gyrA | enzyme activity | inhibitor |  | 900 |
| COc1ccc(S(=O)(=O)NCCCNC(=O)c2[nH]c3ccc(Cl)cc3c2S(=O)(=O)c2cc(C)cc(C)c2)cc1 | gag-pol reverse transcriptase | enzyme activity | inhibitor | ELISA | 130 |
| N#Cc1ccc(Nc2nc(N)cc(Oc3ccc(-c4ccc(C#N)cc4)c(C#N)c3)n2)cc1 | gag-pol reverse transcriptase | enzyme activity | inhibitor |  | 90 |
| N#Cc1ccc(COc2cccc(C3CCN(Cc4nc5ccc(C(=O)O)cc5n4C[C@@H]4CCO4)CC3)n2)c(F)c1 | Gastric inhibitory polypeptide receptor (GIPR, Homo sapiens, UniProt P48546) | cAMP | antagonist |  | > 10000 |
| CC(C)Oc1c(NC(=O)c2ccc(NC(=O)[C@H](CC(N)=O)NC(=O)c3ccc(NC(=O)c4ccc(C#N)cc4)cc3)cc2)ccc(C(=O)NC2CCNCC2)c1O | gyrA | enzyme activity | inhibitor |  | 500 |
| Nc1ncnc2c1c(Cc1cccc3ccccc13)nn2CC1CCNCC1 | Tyrosine-protein kinase ABL1 (ABL1, Homo sapiens, UniProt P00519) | enzyme activity | inhibitor |  | > 20000 |
| Cc1cc(C)cc(S(=O)(=O)c2c(C(=O)NCCCCNS(=O)(=O)c3cccs3)[nH]c3ccc(Cl)cc23)c1 | gag-pol reverse transcriptase | enzyme activity | inhibitor | ELISA | 190 |
| O=C(Nc1ccn(Cc2ccc(O)cc2C(F)(F)F)n1)c1c(F)cccc1F | 5-hydroxytryptamine receptor 3A (HTR3A, Homo sapiens, UniProt P46098) | ion current | inhibitor |  | > 10000 |
| CC(C)Oc1c(NC(=O)c2ccc(NC(=O)[C@H](CC(N)=O)NC(=O)c3ccc(NC(=O)c4ccc(N)cc4)cc3)cc2)ccc(C(=O)Nc2ccc(C(=O)O)cc2)c1O | gyrA | enzyme activity | inhibitor |  | 26800 |
| Cc1cc(C)cc(S(=O)(=O)c2c(C(=O)NCCNS(=O)(=O)c3ccc([N+](=O)[O-])cc3)[nH]c3ccc(Cl)cc23)c1 | gag-pol reverse transcriptase | enzyme activity | inhibitor | ELISA | 100 |
| N#Cc1ccc(Nc2nc(N)cc(Oc3ccc(-c4ccccc4)cc3)n2)cc1 | gag-pol reverse transcriptase | enzyme activity | inhibitor |  | 570 |
| Cc1cc(C)cc(S(=O)(=O)c2c(C(=O)NCCCCNS(=O)(=O)c3ccc(Cl)cc3)[nH]c3ccc(Cl)cc23)c1 | gag-pol reverse transcriptase | enzyme activity | inhibitor | ELISA | 94 |
| N#Cc1ccc(Nc2nc(N)cc(Oc3ccc(-c4ccc(C#N)cc4)cc3C(F)(F)F)n2)cc1 | gag-pol reverse transcriptase | enzyme activity | inhibitor |  | 70 |
| O=C(Nc1cccc2[nH]ccc12)c1ccccc1 | Alpha-synuclein, monomer (SNCA, Homo sapiens, UniProt P37840) | amyloid aggregation | inhibitor | fluorescence | ~12900 |
